In PMC11003496 (Journal of Enzyme Inhibition and Medicinal Chemistry, 2023):
Like-named read-outs stand apart in the source and are kept apart here.

How the values were obtained:
HCT116 colorectal cancer = assay: MTT cell viability assay, HCT-116; type: cell-based; details: read-out: HCT-116 IC50, 48 h, mean of six values
[1] = test system: A549 non-small cell lung cancer; assay: MTT cell viability assay, A549; type: cell-based; details: read-out: A549 IC50
EGFR = EGFR (Homo sapiens, UniProt P00533); assay: EGFR Kinase Assay Kit; type: biochemical
Sequence of EGFR (P00533 25-1210): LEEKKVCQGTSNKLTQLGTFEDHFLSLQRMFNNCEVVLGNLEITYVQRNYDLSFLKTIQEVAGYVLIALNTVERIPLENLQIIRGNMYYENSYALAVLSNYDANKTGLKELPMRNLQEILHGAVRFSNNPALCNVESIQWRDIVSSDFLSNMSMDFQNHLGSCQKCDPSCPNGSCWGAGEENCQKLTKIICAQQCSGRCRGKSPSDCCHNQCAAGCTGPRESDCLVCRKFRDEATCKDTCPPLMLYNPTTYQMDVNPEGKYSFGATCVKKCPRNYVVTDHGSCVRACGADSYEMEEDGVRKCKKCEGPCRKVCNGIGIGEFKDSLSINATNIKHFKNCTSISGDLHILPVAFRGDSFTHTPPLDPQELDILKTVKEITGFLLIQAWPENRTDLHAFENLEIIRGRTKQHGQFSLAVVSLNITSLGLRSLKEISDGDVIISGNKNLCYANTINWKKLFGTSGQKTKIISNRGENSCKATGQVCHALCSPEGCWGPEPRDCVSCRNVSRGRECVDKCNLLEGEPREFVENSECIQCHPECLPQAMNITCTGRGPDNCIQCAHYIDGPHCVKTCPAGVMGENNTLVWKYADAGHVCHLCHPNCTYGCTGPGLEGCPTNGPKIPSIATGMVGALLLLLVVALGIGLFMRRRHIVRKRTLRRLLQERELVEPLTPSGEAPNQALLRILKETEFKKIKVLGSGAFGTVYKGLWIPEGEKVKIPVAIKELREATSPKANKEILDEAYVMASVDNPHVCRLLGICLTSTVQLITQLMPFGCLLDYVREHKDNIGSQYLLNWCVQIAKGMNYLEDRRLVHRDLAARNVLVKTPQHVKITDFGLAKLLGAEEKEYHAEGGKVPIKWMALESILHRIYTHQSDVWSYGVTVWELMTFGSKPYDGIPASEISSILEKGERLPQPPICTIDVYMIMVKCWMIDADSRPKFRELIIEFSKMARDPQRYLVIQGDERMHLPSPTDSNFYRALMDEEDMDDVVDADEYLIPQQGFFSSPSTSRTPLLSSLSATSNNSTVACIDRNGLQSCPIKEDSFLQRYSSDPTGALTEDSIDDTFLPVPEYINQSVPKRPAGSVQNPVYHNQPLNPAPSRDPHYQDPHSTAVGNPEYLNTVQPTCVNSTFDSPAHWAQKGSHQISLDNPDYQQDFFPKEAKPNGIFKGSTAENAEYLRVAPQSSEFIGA
How it was run: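 Kinase kit assay. Each well held kinase buffer with DTT, ATP, and Poly(Glu:Tyr 4:1) PTK substrate (10 mg/ml stock). Test compound was added, and diluted EGFR enzyme started the reaction. Incubated 40 min at 30 °C, then Kinase-Glo Max reagent for 15 min at room temperature, and luminescence read. Controls were no-inhibitor wells and enzyme-free blanks.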

COX-1 = target: T1, COX-1 (Ovis aries, UniProt P05979); assay: In vitro COX-1 inhibition; type: biochemical
T1 sequence (P05979 25-600): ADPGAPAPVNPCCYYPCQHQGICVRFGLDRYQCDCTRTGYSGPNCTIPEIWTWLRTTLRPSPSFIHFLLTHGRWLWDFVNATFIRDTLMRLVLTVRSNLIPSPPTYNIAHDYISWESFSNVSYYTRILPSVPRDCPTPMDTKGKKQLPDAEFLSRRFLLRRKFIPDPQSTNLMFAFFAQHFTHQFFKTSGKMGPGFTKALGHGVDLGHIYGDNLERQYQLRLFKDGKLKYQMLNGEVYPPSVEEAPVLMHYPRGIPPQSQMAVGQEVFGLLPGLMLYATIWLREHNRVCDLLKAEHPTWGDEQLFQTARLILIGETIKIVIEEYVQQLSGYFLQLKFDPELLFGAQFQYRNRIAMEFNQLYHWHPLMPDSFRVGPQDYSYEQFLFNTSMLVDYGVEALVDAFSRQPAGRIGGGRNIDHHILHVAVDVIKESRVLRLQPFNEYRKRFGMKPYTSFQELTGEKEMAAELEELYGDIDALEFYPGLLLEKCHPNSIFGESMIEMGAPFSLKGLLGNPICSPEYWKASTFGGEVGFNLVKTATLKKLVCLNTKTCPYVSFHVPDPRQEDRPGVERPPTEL

aromatase (CYP19A) = target: T2, aromatase (CYP19A) (Homo sapiens, UniProt P11511); assay: Aromatase; type: biochemical
T2 sequence (P11511 1-503): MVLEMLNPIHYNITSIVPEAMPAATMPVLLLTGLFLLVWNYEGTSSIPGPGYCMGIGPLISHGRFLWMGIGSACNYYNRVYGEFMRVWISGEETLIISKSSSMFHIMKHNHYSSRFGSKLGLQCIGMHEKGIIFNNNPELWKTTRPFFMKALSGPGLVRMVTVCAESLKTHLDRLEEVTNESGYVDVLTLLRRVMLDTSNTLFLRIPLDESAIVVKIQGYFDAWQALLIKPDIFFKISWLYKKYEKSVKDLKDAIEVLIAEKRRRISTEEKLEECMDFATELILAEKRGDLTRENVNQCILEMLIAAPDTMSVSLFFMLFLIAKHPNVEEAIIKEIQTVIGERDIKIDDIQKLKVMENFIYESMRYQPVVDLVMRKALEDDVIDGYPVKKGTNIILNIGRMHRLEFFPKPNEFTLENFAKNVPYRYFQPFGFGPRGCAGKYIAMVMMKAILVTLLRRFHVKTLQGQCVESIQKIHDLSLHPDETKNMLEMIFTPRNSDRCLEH

COX-2 = target: T3, COX-2 (Homo sapiens, UniProt P35354); assay: biochemical; details: for COX-2 S.I.: in vitro COX-2 selectivity index, IC50 (COX-1)/IC50 (COX-2)
T3 sequence (P35354 18-604): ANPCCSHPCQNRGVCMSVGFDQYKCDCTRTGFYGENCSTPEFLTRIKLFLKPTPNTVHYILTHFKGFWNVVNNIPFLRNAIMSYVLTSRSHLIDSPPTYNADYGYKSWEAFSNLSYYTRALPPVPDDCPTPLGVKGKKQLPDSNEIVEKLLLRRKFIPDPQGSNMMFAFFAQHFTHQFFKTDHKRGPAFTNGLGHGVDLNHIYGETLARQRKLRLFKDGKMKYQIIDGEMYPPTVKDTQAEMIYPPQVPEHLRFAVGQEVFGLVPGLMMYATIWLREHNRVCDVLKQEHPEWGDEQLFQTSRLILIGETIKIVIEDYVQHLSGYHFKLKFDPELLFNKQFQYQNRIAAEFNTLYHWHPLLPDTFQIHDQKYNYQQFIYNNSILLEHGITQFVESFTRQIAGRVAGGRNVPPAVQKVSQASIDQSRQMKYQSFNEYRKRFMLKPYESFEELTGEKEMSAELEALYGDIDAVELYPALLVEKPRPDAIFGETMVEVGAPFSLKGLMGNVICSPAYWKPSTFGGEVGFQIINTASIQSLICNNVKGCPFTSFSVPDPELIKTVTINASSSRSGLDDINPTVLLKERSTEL

normal fibroblast F180 = assay: MTT cell viability assay, F180; type: cell-based; details: F180, 48 h, read-out: F180 IC50
B-RAF^V600E = B-RAF^V600E (Homo sapiens, UniProt P15056, V600E); assay: B-RAF^V600E Kinase Assay Kit; type: biochemical
Sequence of B-RAF^V600E (P15056 whole entry V600E): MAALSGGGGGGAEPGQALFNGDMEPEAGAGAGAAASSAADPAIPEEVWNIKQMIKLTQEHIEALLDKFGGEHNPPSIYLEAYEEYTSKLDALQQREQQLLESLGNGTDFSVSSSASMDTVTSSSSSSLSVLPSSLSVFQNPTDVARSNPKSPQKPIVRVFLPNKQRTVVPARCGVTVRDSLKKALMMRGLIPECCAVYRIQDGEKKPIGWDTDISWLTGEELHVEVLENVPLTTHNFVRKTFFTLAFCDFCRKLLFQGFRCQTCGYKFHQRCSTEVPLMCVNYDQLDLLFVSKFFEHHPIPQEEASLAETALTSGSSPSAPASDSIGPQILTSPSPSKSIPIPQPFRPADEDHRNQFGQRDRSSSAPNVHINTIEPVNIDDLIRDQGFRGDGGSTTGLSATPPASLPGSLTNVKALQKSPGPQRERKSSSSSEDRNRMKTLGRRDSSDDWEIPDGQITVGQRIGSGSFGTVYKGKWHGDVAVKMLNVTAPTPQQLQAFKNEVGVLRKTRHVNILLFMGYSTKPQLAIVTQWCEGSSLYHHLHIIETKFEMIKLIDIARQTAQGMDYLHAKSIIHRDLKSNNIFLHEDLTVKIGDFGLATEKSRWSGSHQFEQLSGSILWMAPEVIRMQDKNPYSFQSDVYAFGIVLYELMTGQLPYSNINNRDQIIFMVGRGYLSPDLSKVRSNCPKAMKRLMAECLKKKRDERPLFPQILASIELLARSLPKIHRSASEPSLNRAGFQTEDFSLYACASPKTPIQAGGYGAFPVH

[2] = test system: Hep3b hepatocellular carcinoma cell line; assay: MTT cell viability assay, HEP-3B; type: cell-based; details: Homo sapiens, 48 h, read-out: HEP-3B IC50
breast MCF7 cells = assay: Cell cycle analysis by flow cytometry; type: cell-based, human; details: for cell cycle arrest phase: compound at its IC50; for %G0-G1 / %G2-M / %S: compound at its IC50, 24 h
How it was run: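 MCF7 breast cells were exposed to the test compound for 24 h, then rinsed with PBS, centrifuged and fixed in 70% ethanol. After a PBS wash they were suspended in 0.1 mg/mL RNase and stained with propidium iodide. Flow cytometry on a FACS Calibur measured DNA content to give G0/G1, S and G2/M distribution against negative control.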

MCF7 breast cells = assay: Apoptosis by Annexin-V-FITC/PI flow cytometry; type: cell-based, human; details: for Apoptosis Early / Apoptosis Late / Apoptosis Total / Necrosis: compound at its IC50, 24 h; for late apoptosis increase compared to control: control 0.27% (late); for early apoptosis increase compared to control: control 0.41% (early)
How it was run: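 MCF7 breast cells were treated with the test compound for 24 h, then collected and rinsed twice with PBS. They were stained with Annexin-V-FITC plus propidium iodide for 30 min at room temperature in the dark. Analysis on a FACS Calibur flow cytometer gave early apoptotic, late apoptotic and necrotic fractions, compared against untreated control.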

[3] = test system: MCF7 human breast adenocarcinoma cell line; assay: MTT cell viability assay, MCF-7; type: cell-based; details: MCF7, 48 h, read-out: MCF-7 IC50

What does the source list for `O=c1[nH]cc(F)c(=O)[nH]1` [Compound 5-F.U., reference compound]?
IC50 (HCT116 colorectal cancer): 4.8 µM; IC50 ([1]; MTT, 48 h, mean of six values): 6 µM

With `COC(=O)N[C@@H](C)CNc1nccc(-c2cn(C(C)C)nc2-c2cc(Cl)cc(NS(C)(=O)=O)c2F)n1` [Encorafenib, encorafenib, reference compound] as the compound, how does the IC50 (EGFR) read?
The IC50 was 0.037 µM.

`COc1ccc(/C(CSc2nnc(-c3nnn(-c4ccc(S(N)(=O)=O)cc4)c3C)n2-c2ccccc2)=N\O)cc1` [Compound 19c, (E)-4-(4-(5-((2-(hydroxyimino)-2-(4-methoxyphenyl)ethyl)thio)-4-phenyl-4H-1,2,4-triazol-3-yl)-5-methyl-1H-1,2,3-triazol-1-yl)benzenesulfonamide] was tested. Which IC50 (COX-1) did it give?
The IC50 was 10.7 ± 0.025 µM.

What about the IC50 (aromatase (CYP19A)) of the same compound?
Its IC50 is 22.4 µM.

And the IC50 (COX-2)?
The IC50 was 0.309 ± 0.041 µM.

And the “COX-2 S.I.” value (COX-2)?
The value was 34.62.

And the IC50 (normal fibroblast F180)?
The IC50 was 15.4 µM.

What about the IC50 (B-RAF^V600E) of the same compound?
Its IC50 is 0.09 µM.

And the IC50 [2]?
Its IC50 is 4.5 to 14 µM.

And the “cell cycle arrest phase” value (breast MCF7 cells)?
Its value is “cell cycle arrest at G2/M phase”.

And the “%G0-G1” value (breast MCF7 cells)?
The value was 37.88%.

And the “%G2-M” value (breast MCF7 cells)?
The value was 26.98%.

What about the “%S” value (breast MCF7 cells) of the same compound?
The value was 35.14%.

What about the “Apoptosis Early” value (MCF7 breast cells) of the same compound?
The value was 21.85%.

What about the “Apoptosis Late” value (MCF7 breast cells) of the same compound?
Its value is 12.36%.

And the “Apoptosis Total” value (MCF7 breast cells)?
The value was 41.55.

And the Necrosis (MCF7 breast cells)?
Its Necrosis is 7.34%.

What about the “late apoptosis increase compared to control” value (MCF7 breast cells) of the same compound?
The value was 45.77 fold.

What about the “early apoptosis increase compared to control” value (MCF7 breast cells) of the same compound?
Its value is 53.29 fold.

What about the IC50 ([1]; Homo sapiens, A549, 48 h) of the same compound?
Its IC50 is 4.5 µM.

What about the IC50 [3] of the same compound?
Its IC50 is 14 µM.

And the IC50 (EGFR)?
The IC50 was 0.112 µM.

Which results are given for `COc1ccc(-n2c(SC/C(=N/O)c3ccc(C)cc3)nnc2-c2nnn(-c3ccc(S(N)(=O)=O)cc3)c2C)cc1` [Compound 19h, (E)-4-(4-(5-((2-(hydroxyimino)-2-(p-tolyl)ethyl)thio)-4-(4-methoxyphenyl)-4H-1,2,4-triazol-3-yl)-5-methyl-1H-1,2,3-triazol-1-yl)benzenesulfonamide]?
IC50 (COX-1): 8.6 ± 0.027 µM; IC50 (aromatase (CYP19A)): 22.7 µM; IC50 (COX-2): 0.309 ± 0.071 µM; COX-2 S.I. (COX-2): 27.83; IC50 (normal fibroblast F180): 11.3 µM; IC50 (B-RAF^V600E): 0.07 µM; cell cycle arrest phase (breast MCF7 cells): cell cycle arrest at G2/M phase; %G0-G1 (breast MCF7 cells): 45.44%; %G2-M (breast MCF7 cells): 26.39%; %S (breast MCF7 cells): 28.17%; Apoptosis Early (MCF7 breast cells): 22.54%; Apoptosis Late (MCF7 breast cells): 14.91%; Apoptosis Total (MCF7 breast cells): 42.21; Necrosis (MCF7 breast cells): 4.76%; late apoptosis increase compared to control (MCF7 breast cells): 55.22 fold; early apoptosis increase compared to control (MCF7 breast cells): 54.97 fold; IC50 ([1]; Homo sapiens, A549, 48 h): 4 µM; IC50 [3]: 15 µM; IC50 (EGFR): 0.169 µM

`COc1cccc2c1C(=O)c1c(O)c3c(c(O)c1C2=O)C[C@@](O)(C(=O)CO)C[C@@H]3O[C@H]1C[C@H](N)[C@H](O)[C@H](C)O1` [Doxorubicin, doxorubicin, reference compound] was tested. Which IC50 (normal fibroblast F180) did it give?
Its IC50 is 4.28 µM.

And the IC50 [3]?
The IC50 was 0.3 µM.

Which IC50 (COX-1) does the source give for `COc1ccc(-n2c(SC/C(=N/O)c3ccccc3)nnc2-c2nnn(-c3ccc(S(N)(=O)=O)cc3)c2C)cc1` [Compound 19g, (E)-4-(4-(5-((2-(hydroxyimino)-2-phenylethyl)thio)-4-(4-methoxyphenyl)-4H-1,2,4-triazol-3-yl)-5-methyl-1H-1,2,3-triazol-1-yl)benzenesulfonamide] here?
The IC50 was 4.76 ± 0.034 µM.

And the IC50 (COX-2)?
Its IC50 is 0.394 ± 0.031 µM.

What about the “COX-2 S.I.” value (COX-2) of the same compound?
The value was 12.08.

With `Cc1c(-c2nnc(SC/C(=N/O)c3ccc(Cl)cc3)n2-c2ccccc2)nnn1-c1ccc(S(N)(=O)=O)cc1` [Compound 19d, (E)-4-(4-(5-((2-(4-chlorophenyl)-2-(hydroxyimino)ethyl)thio)-4-phenyl-4H-1,2,4-triazol-3-yl)-5-methyl-1H-1,2,3-triazol-1-yl)benzenesulfonamide] as the compound, how does the IC50 (COX-1) read?
Its IC50 is 4.63 ± 0.023 µM.

And the IC50 (COX-2)?
The IC50 was 0.437 ± 0.037 µM.

And the “COX-2 S.I.” value (COX-2)?
Its value is 10.59.

Which results are given for `COc1ccc(-n2c(SC/C(=N/O)c3ccc(Cl)cc3)nnc2-c2nnn(-c3ccc(S(N)(=O)=O)cc3)c2C)cc1` [Compound 19j, (E)-4-(4-(5-((2-(4-chlorophenyl)-2-(hydroxyimino)ethyl)thio)-4-(4-methoxyphenyl)-4H-1,2,4-triazol-3-yl)-5-methyl-1H-1,2,3-triazol-1-yl)benzenesulfonamide]?
IC50 (COX-1): 3.43 ± 0.026 µM; IC50 (COX-2): 0.397 ± 0.025 µM; COX-2 S.I. (COX-2): 8.63; IC50 [2]: 4.5 µM

`CNC(=O)c1cc(Oc2ccc(NC(=O)Nc3ccc(Cl)c(C(F)(F)F)c3)cc2)ccn1` [Sorafenib, sorafenib, reference compound] was tested. Which IC50 [2] did it give?
The IC50 was 3.5 µM.

`COc1ccc(/C(CSc2nnc(-c3nnn(-c4ccc(S(N)(=O)=O)cc4)c3C)n2-c2ccc(OC)cc2)=N\O)cc1` [Compound 19i, (E)-4-(4-(5-((2-(hydroxyimino)-2-(4-methoxyphenyl)ethyl)thio)-4-(4-methoxyphenyl)-4H-1,2,4-triazol-3-yl)-5-methyl-1H-1,2,3-triazol-1-yl)benzenesulfonamide] was tested. Which IC50 (COX-1) did it give?
The IC50 was 4.6 ± 0.048 µM.

And the IC50 (COX-2)?
The IC50 was 0.363 ± 0.061 µM.

What about the “COX-2 S.I.” value (COX-2) of the same compound?
Its value is 12.67.

`Cc1c(-c2nnc(SC/C(=N/O)c3ccccc3)n2-c2ccccc2)nnn1-c1ccc(S(N)(=O)=O)cc1` [Compound 19a, (E)-4-(4-(5-((2-(hydroxyimino)-2-phenylethyl)thio)-4-phenyl-4H-1,2,4-triazol-3-yl)-5-methyl-1H-1,2,3-triazol-1-yl)benzenesulfonamide] was tested. Which IC50 (COX-1) did it give?
Its IC50 is 4.84 ± 0.02 µM.

What about the IC50 (COX-2) of the same compound?
The IC50 was 0.343 ± 0.07 µM.

And the “COX-2 S.I.” value (COX-2)?
Its value is 14.11.

Which IC50 (COX-1) does the source give for `Cc1ccc(/C(CSc2nnc(-c3nnn(-c4ccc(S(N)(=O)=O)cc4)c3C)n2-c2ccccc2)=N\O)cc1` [Compound 19b, (E)-4-(4-(5-((2-(hydroxyimino)-2-(p-tolyl)ethyl)thio)-4-phenyl-4H-1,2,4-triazol-3-yl)-5-methyl-1H-1,2,3-triazol-1-yl)benzenesulfonamide] here?
Its IC50 is 4.42 ± 0.021 µM.

And the IC50 (COX-2)?
Its IC50 is 0.485 ± 0.048 µM.

What about the “COX-2 S.I.” value (COX-2) of the same compound?
Its value is 9.11.
